Experimental data from different studies.
Cell line: A549
Read-out: cell growth or viability

Compound | test | setting | IC50
CC(C)CNC(=S)N/N=C/c1ccc(N2CCC(O)CC2)cc1 | MTT | 24 h | 1.5 µM
CCCCn1cnc2ccc(-c3ccc(NC(=O)NCc4ccccc4)nc3)cc2c1=O | CCK-8 | 72 h | 0.38 µM
C(=N\Nc1cc(N/N=C/c2cccc3cccnc23)nc(-c2ccccc2)n1)/c1cccc2cccnc12 | MTT | 48 h | 12.6 µM
COc1cccc(NC(=O)Nc2nc3cc(-c4ccc5ncn(CC(=O)N6CCOCC6)c(=O)c5c4)ccc3s2)c1 | MTT | 72 h | > 20 µM
CC(=O)c1c(O)c2ccccc2oc1=O | MTT | 48 h | 29.2 µM
OC1CCN(c2ccc(/C=N/NC(=S)Nc3ccccc3)cc2)CC1 | MTT | 24 h | 3.77 µM
COc1cc(C2C3=C(Nc4nc(SC)[nH]c(=O)c42)c2ccccc2C3=O)ccc1O (stereo not drawn) | MTT | 72 h | > 1000 µM
O=C(Nc1ccc(-c2ccc3ncn(Cc4ccccc4)c(=O)c3c2)cn1)C1CCCC1 | CCK-8 | 72 h | > 10 µM
NNc1nc2c(Cl)cc(Cl)cc2c(=O)n1-c1ccc(Cl)cc1 | MTT | 48 h | 25.9 µM
O=C(Nc1ccc(C(F)(F)F)cc1)Nc1nc2cc(-c3ccc4ncn(CCN5CCOCC5)c(=O)c4c3)ccc2s1 | MTT | 72 h | 2.01 µM
COc1cccc2c1C(=O)c1c(O)c3c(c(O)c1C2=O)C[C@@](O)(C(=O)CO)C[C@@H]3O[C@H]1C[C@H](N)[C@H](O)[C@H](C)O1 | MTT | 48 h | 5.95 µM
CC(=NNC(=O)c1cc(-c2ccccc2)n(-c2ccc(S(N)(=O)=O)cc2)n1)c1ccc(Br)cc1 | fluorescence | 48 h | 25.9 µM
OC1CCN(c2ccc(/C=N/NC(=S)NCc3ccccc3)cc2)CC1 | MTT | 24 h | 4.25 µM
CCCCC(=O)Nc1cc(F)c(-c2ccc3ncn(CCC)c(=O)c3c2)cn1 | CCK-8 | 72 h | 1.58 µM
COc1cccc(NC(=O)Nc2nc3cc(-c4ccc5ncn(CCN(C)C)c(=O)c5c4)ccc3s2)c1 | MTT | 72 h | 0.91 µM
CC(C)c1ccc(/C=C2\N=C(SCC(=O)O)N(c3ccccc3)C2=O)cc1 | MTT |  | 57.4 µg/mL
CC(C)CNC(=S)N/N=C/c1cccc2cc3ccccc3nc12 | MTT | 48 h | > 50 µM
O=C(O)c1ccc(NCc2cccc([N+](=O)[O-])c2)cc1 | resazurin | 72 h | > 100 µM
O=c1c2cc(Cl)cc(Cl)c2nc(NNc2cccc(Cl)c2)n1-c1ccccc1 | MTT | 48 h | > 200 µM
CCCC(C)C(=O)Nc1ccc(-c2ccc3ncn(CCC)c(=O)c3c2)cn1 (stereo not drawn) | CCK-8 | 72 h | 9.85 µM
NNc1nc2c(Cl)cc(Cl)cc2c(=O)n1-c1ccc(F)cc1 | MTT | 48 h | 80 µM
CN(C)CCn1cnc2ccc(-c3ccc4sc(NC(=O)Nc5ccc(F)cc5)nc4c3)cc2c1=O | MTT | 72 h | 0.98 µM
COc1cccc2c1C(=O)c1c(O)c3c(c(O)c1C2=O)C[C@@](O)(C(=O)CO)C[C@@H]3O[C@H]1C[C@H](N)[C@H](O)[C@H](C)O1 |  | 96 h | 0.236 µM

Compound | test | setting | IC50
CCCCn1cnc2ccc(-c3ccc(NC(=O)C4CCCC4)nc3)cc2c1=O | CCK-8 | 72 h | 4.58 µM
O=C(O)c1ccc(NCc2ccc(Br)cc2)cc1 | resazurin | 72 h | > 100 µM
COc1cccc2c1C(=O)c1c(O)c3c(c(O)c1C2=O)C[C@@](O)(C(=O)CO)C[C@@H]3O[C@H]1C[C@H](N)[C@H](O)[C@H](C)O1 | MTT | 24 h | 0.69 µg/mL
S=C(N/N=C/c1cccc2cc3ccccc3nc12)Nc1ccccc1 | MTT | 48 h | > 50 µM
CCCn1cnc2ccc(-c3ccc(NC(=O)CC4CC4)nc3)cc2c1=O | CCK-8 | 72 h | 2.65 µM
O=C(C=Cc1cccs1)c1ccc(OCCOc2ccc(C(=O)C=Cc3cccs3)cc2)cc1 | MTT | 48 h | 42 µM
Cc1ccc(NC(=O)Nc2ccc(-c3ccc4ncn(Cc5ccccc5)c(=O)c4c3)cn2)cc1 | CCK-8 | 72 h | > 10 µM
CC(C)[C@@H]1NC(=O)[C@@H](CCCNC(=N)N)NC(=O)[C@H](C)NC(=O)[C@@H](CCCN)NC(=O)[C@H](Cc2ccccc2)NC(=O)[C@@H](Cc2ccccc2)NC1=O | ATP luminescence | 72 h | > 100 µM
CCCC(=O)Nc1nc2cc(-c3ccc4ncn(Cc5ccccc5)c(=O)c4c3)ccc2s1 | MTT | 72 h | 7.87 µM
CNCc1cc(OC)cc2c1CN(c1cccc(-c3nncn3C(C)CC(F)(F)F)n1)C2=O (stereo not drawn) | CCK-8 |  | > 10 µM
CC1=CC(=O)c2ccccc2C1=O | MTT |  | 55.6 µM
O=C(O)c1ccc(NCc2ccc([N+](=O)[O-])cc2)cc1 | resazurin | 72 h | > 100 µM
C/C(=N\CCNCCNCC/N=C(\C)c1c(O)c2ccccc2oc1=O)c1c(O)c2ccccc2oc1=O | MTT | 48 h | 6.66 µM
COc1ccc(NC(=O)Nc2nc3cc(-c4ccc5ncn(Cc6ccccc6)c(=O)c5c4)ccc3s2)cc1 | MTT | 72 h | 2.75 µM
NS(=O)(=O)c1ccc(-n2nc(-c3nnc(CCl)o3)cc2-c2ccccc2)cc1 | fluorescence | 48 h | 22.3 µM
COc1ccc(CNc2ccc(C(=O)O)cc2)cc1OC | resazurin | 72 h | > 100 µM
COc1ccc(C=NNC(=O)c2cc(-c3ccccc3)n(-c3ccc(S(N)(=O)=O)cc3)n2)cc1OC | fluorescence | 48 h | 15.5 µM
O=C(Nc1ccc(F)cc1)Nc1nc2cc(-c3ccc4ncn(Cc5ccccc5)c(=O)c4c3)ccc2s1 | MTT | 72 h | 2.83 µM
CCc1oc2cc(S(=O)(=O)Nc3ccc(S(=O)(=O)Nc4nccs4)cc3)ccc2c1C(=O)c1cc(Br)c(O)c(Br)c1 | MTT | 96 h | 226 µM
O=C(NCc1ccccc1)Nc1nc2cc(-c3ccc4ncn(Cc5ccccc5)c(=O)c4c3)ccc2s1 | MTT | 72 h | 3.13 µM
CC(C)[C@@H]1NC(=O)[C@@H](CCCNC(=N)N)NC(=O)[C@H]([C@@H](C)O)NC(=O)[C@@H](CCCN)NC(=O)[C@H](Cc2ccc(O)cc2)NC(=O)[C@@H](Cc2ccccc2)NC1=O | ATP luminescence |  | > 100 µM
Cc1cc(NS(=O)(=O)c2ccc(NC(=O)/C(C#N)=C/c3ccc(N4CCCCC4)cc3)cc2)no1 | MTT | 48 h | 36.4 µM
